Source: PubChem BioAssay
Unmarked numbers belong to inactive results. Results filed as inconclusive are left out. Activity calls are given as the source filed them.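 How the source made its calls, unless noted: active means growth inhibition above 25% in both replicates, a cutoff set 3 SD above the mean; inconclusive means above 25% in only one replicate; inactive means the rest.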

Experiments:
[1] = OD615 S. cerevisiae growth inhibition, permissive medium, pilot counter-assay, permissive growth control for S. cerevisiae lifespan shortening project (AID 705); details: OD615, 24 h, at 10 µM, stronger effect = higher value
Outline: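 System: Engineered DeaD yeast | Buffer or medium: SC raffinose/galactose permissive medium | Incubation: Cells pre-grown 4 h, then 24 h compound exposure, 30 °C humidified | Measured by: Absorbance (optical density) at 615 nm | Read-out: Reduction in yeast growth (OD615)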

[2] = Restrictive medium S. cerevisiae growth inhibition, OD615, pilot screen of yeast lifespan reduction project, restrictive growth control (AID 706;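 active means growth inhibition above a set limit, 3 SD over mean compound inhibition, in both replicates, cut at about 43% in these data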;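 further: modified DeaD lifespan yeast strain shifted to restrictive glucose medium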); details: OD615, 48 h, at 10 µM, stronger effect = higher value
Outline: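 Material: modified S. cerevisiae; Medium: glucose-based CSMM-D restrictive medium; Compound dosing: one concentration, 10 µM final, 0.25% DMSO; Incubation: 48 h compound exposure at 30 °C; Measured by: OD615.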

[3] = viability gain of MRP-1-high H69AR cells under doxorubicin, pilot screen, MRP-1 activator project, CellTiter-Glo, duplicate (AID 807;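 active means viability increase at or above a cutoff of the median across tested compounds plus 3 SD, cut at about 8.5% in these data, passing the limit was not always enough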;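 further: compound pretreatment 18-22 h then 72 h combined with doxorubicin; 0% = doxorubicin alone and 100% = vehicle without doxorubicin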); details: H69AR viability with doxorubicin, CellTiter-Glo luminescence; at 10 µM; stronger effect = higher value
[4] = growth suppression of beta-catenin knockout HCT116, pilot screen, human colon tumor cells (AID 823;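 active means cell viability at or below a set limit in both duplicate runs, the limit being the all-compound median minus 4 SD, cut at about 23% in these data, passing the limit was not always enough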;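 further: 0% = wells killed by 20 µM Hyamine and 100% = untreated DMSO cell wells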); details: CellTiter-Glo, 60 h, at 10 µM, stronger effect = lower value
[5] = growth suppression of PTEN-deleted HCT116, pilot screen, cell-based, HCT116 clonal line, CellTiter-Glo (AID 824;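 active means viability at or below 27.92% in each of two runs, the all-compound median minus 4 SD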;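 further: 0% = 20 µM Hyamine control and 100% = vehicle cell control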); details: 60 h, at 10 µM, stronger effect = lower value
[6] = inhibitors of the yeast RAM network, pilot screen, dse1pr::URA3 reporter, 5-FOA selection (AID 869;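 active means inhibition over a set limit, the all-compound mean plus 3 SD, in both replicate runs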;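 further: 0% = DMSO wells with no growth and 100% = 10 µM 1-NA-PP1 with full growth; RAM network block rescues cells from 5-FOA so hits raise OD615 growth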); details: S. cerevisiae dse1pr::URA3 5-FOA growth, OD615, 2 d; at 10 µM; stronger effect = higher value; strain carries analog-sensitive mutant Cbk1 kinase
[7] = RAM signaling pathway blockade in yeast – S. cerevisiae, Pdr1DBD-CYC8 efflux-inhibited sensitized strain, primary screen (AID 1298;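 active means RAM network inhibition above 8.4% in each of two replicates, 3 SD over the compound average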;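 further: 0% = DMSO untreated cells without growth and 100% = 10 µM 1-NA-PP1 full growth; higher means more yeast growth rescued from 5-FOA killing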); details: S. cerevisiae cbk1-as DSE1-URA3 strain, 5-FOA growth OD615, 2 d; at 50 µM; stronger effect = higher value

| SMILES | growth inhibition [1] | growth inhibition [2] | viability increase [3] | viability [4] | viability [5] | inhibition [6] | RAM network inhibition [7] |
| --- | --- | --- | --- | --- | --- | --- | --- |
| COc1ccc(-c2noc(CN3CCN(c4ccccc4)CC3)n2)cc1 | -12.7% | -10.2% | -1.14% | 93.6% | 88.4% | 1% | 5.43% |
| CCN1CCN(CCCNC(=O)c2ccc3c(c2)NC(=O)c2ccccc2S3)CC1 | -15.9% | -14.5% | -2.37% | 90.6% | 95.4% | 0.905% | 5.84% |
| O=C(Nc1ccccc1Cl)N1CCN(c2ccccn2)CC1 | -6.09% | -5.88% | -0.46% | 103% | 109% | 1.91% | 4.61% |
| CCc1ccc(NC(=O)CN(c2ccc3c(c2)OCO3)S(=O)(=O)c2c(C)noc2C)cc1 | -16.8% | -11.4% | 0.12% | 85.5% | 80.5% | 3.38% | 9.54% |
| CCC(Sc1ccc2nnc(-c3cccnc3)n2n1)C(=O)O (configuration not stated) | -18.7% | -14.8% | -0.8% | 100% | 95.8% | 2.44% | 6.69% |
| CC(C)C(NS(=O)(=O)c1ccc2c3c(cccc13)C(=O)N2)C(=O)O (configuration not stated) | -4.62% | -4.4% | -0.28% | 97% | 93.6% | 1.71% | 3.8% |
| Cc1cccc2sc(NC(=O)c3ccc(Cl)s3)nc12 | -21.9% | -21.5% | -7.7% | 68.7% | 56% | 2.64% | 5.32% |
| c1ccc(-c2csc3ncn4cnnc4c23)cc1 | -7.59% | 2.29% | -1.06% | 97.8% | 91.4% | 1.15% | 2.91% |
| O=C(CN1CCOc2ccccc21)NC1CC1 | -8.82% | 8.71% | -3.71% | 88.1% | 98.8% | 1.16% | -0.26% |
| NC(=O)C1CCN(C(=O)C2CCN(S(=O)(=O)c3ccccc3)CC2)CC1 | -2.18% | 12.3% | -1.4% | 102% | 105% | 1.06% | 0.84% |
| COc1cc(C(=O)n2nc(C)cc2C)cc(OC)c1OC | -9.3% | -12.6% | -0.4% | 99.5% | 98.9% | 1.08% | 2.67% |
| COc1ccc(C(=O)/C=C/N2CCCCC2)cc1OC | 53.1% (active) | 74.3% (active) | -4.55% | 77.8% | 86.6% | 0.145% | -1.38% |
| Cc1ccc(S(=O)(=O)NCC(=O)N2CCOCC2)cc1 | -3.62% | -10.3% | -1.57% | 103% | 109% | -0.085% | 0.68% |
| CC(c1ccc(Br)cc1)N1CC23C=CC(O2)C(C(=O)O)C3C1=O (configuration not stated) | 0.305% | 6.24% | -0.16% | 102% | 99.7% | 1.27% | -1.25% |
| O=C1c2ccccc2-c2nc3ncnn3c(-c3ccccc3Cl)c21 | -6.53% | -0.65% | -3.38% | 83.3% | 76.9% | 0.39% | 0.58% |
| CCOC(=O)c1sc(NC(=O)C2CC2)nc1C | -2.83% | 0.375% | 0.91% | 99.6% | 95.1% | 0.595% | -1.46% |
| CC1CCCCN1Cc1nc2c(c(=O)n(C)c(=O)n2C)n1Cc1c(F)cccc1Cl (configuration not stated) | 1.95% | -6.45% | -3.05% | 78.6% | 79.2% | 1.46% | 0.66% |
| COC(=O)C1=C(C)N(C)C(C)=C(C(=O)OC)C1c1ccsc1 | -6.88% | -6.81% | -2.96% | 91.4% | 87.8% | 1.99% | 2.51% |

| SMILES | growth inhibition [1] | growth inhibition [2] | viability increase [3] | viability [4] | viability [5] | inhibition [6] | RAM network inhibition [7] |
| --- | --- | --- | --- | --- | --- | --- | --- |
| CC(C)NC(=O)CCCc1ccccc1 | -8% | -14.1% | -1.04% | 92.1% | 91.1% | 1.2% | -0.58% |
| CP(=O)(COC(=O)c1ccccc1)COC(=O)c1ccccc1 | -20.8% | -19% | -0.63% | 100% | 96.5% | 3.13% | 1.26% |
| Cc1oc2cc(O)ccc2c(=O)c1N1C(=O)c2ccccc2C1=O | -5.69% | 0.06% | 1.85% | 98.2% | 99.8% | 1.11% | 1.15% |
| Cc1ccc(S(=O)(=O)CNC(=O)c2ccccc2)cc1 | -4.27% | 3.26% | 1.64% | 97.8% | 96.8% | 1.57% | 0.51% |
| CC(=O)c1cccc(NC(=O)c2cnn3ccccc23)c1 | -8.43% | -17.2% | -2.54% | 95.5% | 84.4% | 1.73% | 4.75% |
| CCn1c2ccccc2c2cc(NC(=O)c3ccco3)ccc21 | -4.29% | -0.22% | -3.74% | 96.1% | 93% | 0.345% | 0.96% |
| Cn1c(=O)oc2cc(S(=O)(=O)NCc3ccco3)ccc21 | 2.12% | 5.31% | -4.38% | 101% | 93.8% | 1.41% | 3.2% |
| O=C1CC(N2CCN(c3nc4ccccc4s3)CC2)C(=O)N1c1ccc(F)cc1 (configuration not stated) | 0.4% | 0.52% | 6.28% | 88.7% | 94.3% | 1.54% | 3.67% |
| O=S(=O)(NCCc1csc(-c2cccnc2)n1)c1cccs1 | 1.37% | -2.33% | -1.11% | 104% | 96.8% | 1.42% | 0.73% |
| CN(C)C(=O)CSc1nnc(-c2cccnc2)n1-c1ccccc1 | -5.85% | -5.54% | -0.98% | 98.6% | 95.1% | 1.36% | 2.91% |
| O=C1C2C3C=CC(C3)C2C(=O)N1c1ccccc1 (configuration not stated) | -0.875% | 4.47% | 0.71% | 100% | 98.7% | 1.81% | 1.49% |
| CCc1n[nH]c2c1/C(=N\O)CC(C)(C)C2 | -4.62% | -1.83% | -2.26% | 99.4% | 108% | 1.68% | 1.03% |
| O=C(C1CC(c2ccc(F)cc2)=NO1)N1CCN(Cc2ccccc2)CC1 (configuration not stated) | -0.77% | -2.39% | -1.28% | 96.2% | 101% | 1.8% | 2.3% |
| CCOC(=O)C1Cc2ccccc2C(=O)O1 (configuration not stated) | -4.84% | -2.44% | -0.24% | 96.4% | 100% | 0.47% | 5.42% |
| N#CC1=C2SCN(Cc3ccco3)CN2C(=O)CC1c1c(F)cccc1Cl (configuration not stated) | -2.04% | 20.3% | -4.91% | 88% | 88.1% | 1.95% | 4.76% |
| COc1ccc(S(=O)(=O)NCCSc2ccc(C)cc2)cc1OC | 1.08% | 1.66% | -2.26% | 85.8% | 86.1% | 1.18% | 2.65% |
| O=C(NC1CCCCCC1)C1C2C=CC3(CN(Cc4cccnc4)C(=O)C13)O2 (configuration not stated) | 0.045% | 8.75% | 0.68% | 101% | 107% | 0.18% | 1.44% |
| Cc1ccc(S(=O)(=O)/N=C(/Nc2nc(C)cc(C)n2)N2CCOCC2)cc1 | -0.825% | -15.5% | -3.21% | 98.7% | 97.4% | 1.6% | 4.96% |
